# ChEMBL document CHEMBL5365542, “Difluoromethyl-1,3,4-oxadiazoles Are Selective, Mechanism-Based, and Essentially Irreversible Inhibitors of Histone Deacetylase 6” (J Med Chem, 2023)
# Experiments:
# [1] = biological target: Histone deacetylase 3/Nuclear receptor corepressor 2 (HDAC3/NCoR2) (Homo sapiens) (UniProt O15379+Q9Y618); test: Inhibition of C-terminal His-tagged human HDAC3 (1 to 428 residues)/N-terminal GST tagged human NcoR2 (395 to 489 residues) expressed in Sf9 insect cells using Z-Lys(Ac)-AMC as fluorogenic substrate at 10 uM preincubated for 60 mins followed by substrate addition and measured after 90 mins by microplate reader analysis relative to control; conditions: time 150.0 min
# Procedure, shortened: (§1)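 Human recombinant enzyme was preincubated with 3-fold inhibitor dilutions for 60 min at 25 °C in Tris-HCl pH 8.0 buffer with BSA. ZMAL (75 μM solution) was then added, and the mix was incubated 90 min at 37 °C (max 1% DMSO). Trypsin was added for 30 min at 37 °C, and fluorescence was read at ex 355/em 460. Tested at least twice in duplicate.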
# [2] = biological target: T1, Protein deacetylase HDAC6 (Homo sapiens) (UniProt Q9UBN7); test: (§2) Inhibition of N-terminal GST tagged human recombinant HDAC6 (1 to 1215 residues) expressed in Sf9 insect cells using Z-Lys(Ac)-AMC as fluorogenic substrate at 10 uM preincubated for 60 mins followed by substrate addition and measured after 90 mins by microplate reader analysis relative to control; conditions: time 150.0 min; procedure, shortened: as §1
# T1 sequence (whole entry): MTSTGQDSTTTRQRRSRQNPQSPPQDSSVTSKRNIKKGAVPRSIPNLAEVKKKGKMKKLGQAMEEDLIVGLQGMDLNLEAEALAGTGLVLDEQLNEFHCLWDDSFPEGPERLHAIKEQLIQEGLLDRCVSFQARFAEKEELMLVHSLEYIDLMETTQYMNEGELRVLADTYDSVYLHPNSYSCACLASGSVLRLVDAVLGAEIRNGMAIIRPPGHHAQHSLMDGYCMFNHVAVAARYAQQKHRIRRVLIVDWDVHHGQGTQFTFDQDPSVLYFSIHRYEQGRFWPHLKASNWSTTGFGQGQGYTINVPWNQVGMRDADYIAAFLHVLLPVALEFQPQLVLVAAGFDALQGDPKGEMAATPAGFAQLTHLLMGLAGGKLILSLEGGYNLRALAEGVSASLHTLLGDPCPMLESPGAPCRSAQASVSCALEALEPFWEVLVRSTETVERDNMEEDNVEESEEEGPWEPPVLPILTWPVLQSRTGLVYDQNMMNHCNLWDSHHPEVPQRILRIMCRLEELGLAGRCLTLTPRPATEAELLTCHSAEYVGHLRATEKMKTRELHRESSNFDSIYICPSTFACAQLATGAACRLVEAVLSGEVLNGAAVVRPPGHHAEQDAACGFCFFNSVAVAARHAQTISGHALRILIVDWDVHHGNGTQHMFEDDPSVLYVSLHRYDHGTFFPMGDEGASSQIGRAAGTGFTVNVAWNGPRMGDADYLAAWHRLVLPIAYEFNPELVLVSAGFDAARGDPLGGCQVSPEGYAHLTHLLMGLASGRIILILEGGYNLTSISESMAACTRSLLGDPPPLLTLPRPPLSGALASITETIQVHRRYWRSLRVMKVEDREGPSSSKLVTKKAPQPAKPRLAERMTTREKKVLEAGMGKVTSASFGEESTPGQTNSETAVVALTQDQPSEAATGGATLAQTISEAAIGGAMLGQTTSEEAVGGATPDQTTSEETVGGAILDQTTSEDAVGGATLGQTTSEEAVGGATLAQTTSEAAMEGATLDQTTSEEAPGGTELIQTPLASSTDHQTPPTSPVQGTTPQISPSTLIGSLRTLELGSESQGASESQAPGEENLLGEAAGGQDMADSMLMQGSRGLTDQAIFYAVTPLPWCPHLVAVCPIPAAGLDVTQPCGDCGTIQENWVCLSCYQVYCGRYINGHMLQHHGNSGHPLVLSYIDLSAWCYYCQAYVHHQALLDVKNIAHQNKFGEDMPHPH
# [3] = biological target: Histone deacetylase 2 (Homo sapiens) (UniProt Q92769); test: (§3) Inhibition of C-terminal 6His-tagged human recombinant HDAC2 (1 to 488 residues) expressed in Sf9 insect cells using Z-Lys(Ac)-AMC as fluorogenic substrate at 10 uM preincubated for 60 mins followed by substrate addition and measured after 90 mins by microplate reader analysis relative to control; conditions: time 150.0 min; procedure, shortened: as §1
# [4] = biological target: Histone deacetylase 1 (Homo sapiens) (UniProt Q13547); test: as §3, with “6His/FLAG tagged” for “6His-tagged”, “HDAC1” for “HDAC2”, “482” for “488”, “residues) […]” for “residues)”; conditions: time 150.0 min; procedure, shortened: as §1
# [5] = biological target: Histone deacetylase 4 (Homo sapiens) (UniProt P56524); test: as §2, with “GST-tagged/C-terminal His-tagged” for “GST tagged”, “HDAC4 (627” for “recombinant HDAC6 (1”, “1084” for “1215”, “Boc-Lys(Tfa)-AMC” for “Z-Lys(Ac)-AMC”; conditions: time 150.0 min
# Procedure, shortened: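 Recombinant human HDAC4 was preincubated with inhibitor for 60 min at 25 °C in Tris-HCl pH 8.0/BSA buffer. Boc-Lys(Tfa)-AMC (42.86 μM solution) was then added for 90 min at 37 °C, followed by trypsin for 30 min at 37 °C. Fluorescence was read at ex 355/em 460. Tested at least twice in duplicate.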
# [6] = biological target: T2, Protein deacetylase HDAC6 (Homo sapiens, UniProt Q9UBN7); test: Inhibition of N-terminal GST tagged human recombinant HDAC6 (1 to 1215 residues) expressed in Sf9 insect cells using Z-Lys(Ac)-AMC as fluorogenic substrate preincubated for 60 mins followed by substrate addition and measured after 90 mins by microplate reader analysis
# T2 sequence (Q9UBN7 whole entry): T1 sequence (whole entry)
# Sequence of Histone deacetylase 4 (Homo sapiens) (P56524 whole entry): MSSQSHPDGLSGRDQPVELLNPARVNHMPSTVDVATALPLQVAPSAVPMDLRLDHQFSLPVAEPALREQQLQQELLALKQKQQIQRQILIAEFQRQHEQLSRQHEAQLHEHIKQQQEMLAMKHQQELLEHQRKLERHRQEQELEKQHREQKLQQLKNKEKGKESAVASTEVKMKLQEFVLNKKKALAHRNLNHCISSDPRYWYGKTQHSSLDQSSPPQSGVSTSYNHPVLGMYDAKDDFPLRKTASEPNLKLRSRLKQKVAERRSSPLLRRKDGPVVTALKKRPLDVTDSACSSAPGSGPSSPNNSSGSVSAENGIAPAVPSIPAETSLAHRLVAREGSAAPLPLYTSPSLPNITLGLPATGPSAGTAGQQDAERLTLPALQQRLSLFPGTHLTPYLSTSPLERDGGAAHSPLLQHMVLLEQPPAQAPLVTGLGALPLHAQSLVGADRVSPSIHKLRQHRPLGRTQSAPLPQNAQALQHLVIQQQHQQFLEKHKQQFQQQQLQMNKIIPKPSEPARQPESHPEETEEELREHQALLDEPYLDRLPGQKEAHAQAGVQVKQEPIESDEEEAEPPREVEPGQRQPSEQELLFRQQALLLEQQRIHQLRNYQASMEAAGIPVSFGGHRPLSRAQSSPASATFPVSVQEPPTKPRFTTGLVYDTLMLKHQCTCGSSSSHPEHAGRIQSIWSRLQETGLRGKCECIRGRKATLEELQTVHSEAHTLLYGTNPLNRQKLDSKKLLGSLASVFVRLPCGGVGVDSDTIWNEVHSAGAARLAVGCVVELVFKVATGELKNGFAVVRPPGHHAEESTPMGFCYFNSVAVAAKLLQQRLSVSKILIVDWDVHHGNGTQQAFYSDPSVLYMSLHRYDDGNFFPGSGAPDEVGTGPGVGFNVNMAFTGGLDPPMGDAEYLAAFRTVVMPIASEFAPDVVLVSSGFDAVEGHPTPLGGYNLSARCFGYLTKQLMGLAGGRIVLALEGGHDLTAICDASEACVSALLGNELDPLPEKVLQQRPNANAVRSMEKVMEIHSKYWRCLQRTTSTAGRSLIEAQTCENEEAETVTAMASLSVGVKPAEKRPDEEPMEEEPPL
# Sequence of Histone deacetylase 1 (Homo sapiens) (Q13547 whole entry): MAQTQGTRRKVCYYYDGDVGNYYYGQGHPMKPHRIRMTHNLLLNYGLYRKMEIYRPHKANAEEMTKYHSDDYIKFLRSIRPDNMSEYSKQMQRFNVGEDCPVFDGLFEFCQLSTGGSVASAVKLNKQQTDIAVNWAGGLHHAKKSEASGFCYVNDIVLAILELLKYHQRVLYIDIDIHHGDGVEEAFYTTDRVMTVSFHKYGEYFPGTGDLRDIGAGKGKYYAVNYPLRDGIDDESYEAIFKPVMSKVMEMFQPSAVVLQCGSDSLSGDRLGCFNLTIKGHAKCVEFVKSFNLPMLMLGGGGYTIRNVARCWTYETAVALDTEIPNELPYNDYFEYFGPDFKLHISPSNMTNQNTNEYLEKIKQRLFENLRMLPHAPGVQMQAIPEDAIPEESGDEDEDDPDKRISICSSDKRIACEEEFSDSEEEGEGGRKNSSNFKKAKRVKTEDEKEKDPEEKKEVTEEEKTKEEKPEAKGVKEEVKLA
# Sequence of Histone deacetylase 2 (Homo sapiens) (Q92769 whole entry, the tested form may be a part): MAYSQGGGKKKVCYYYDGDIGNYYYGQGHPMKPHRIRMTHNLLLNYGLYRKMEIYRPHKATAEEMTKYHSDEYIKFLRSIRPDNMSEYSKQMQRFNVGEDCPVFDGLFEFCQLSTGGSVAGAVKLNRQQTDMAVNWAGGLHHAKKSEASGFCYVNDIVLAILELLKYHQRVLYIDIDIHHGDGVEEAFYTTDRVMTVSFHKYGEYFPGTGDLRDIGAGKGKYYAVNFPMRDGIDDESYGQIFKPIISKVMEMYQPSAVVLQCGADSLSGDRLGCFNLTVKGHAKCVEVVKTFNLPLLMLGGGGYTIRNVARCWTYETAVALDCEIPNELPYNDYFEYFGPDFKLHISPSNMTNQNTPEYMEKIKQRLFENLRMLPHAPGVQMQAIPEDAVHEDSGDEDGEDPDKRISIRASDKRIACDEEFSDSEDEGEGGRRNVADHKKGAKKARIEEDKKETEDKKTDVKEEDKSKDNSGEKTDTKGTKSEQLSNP
SMILES,inhibition [1],inhibition [2],inhibition [3],inhibition [4],inhibition [5],IC50 [6]
FC(F)c1nnc(-c2cncnc2)o1,< 15%,56%,< 15%,< 15%,< 15%,–
O=C(NNC(=O)C(F)F)c1cnc(NCc2ccccc2)nc1,–,< 15%,–,–,–,–
NNC(=O)c1cnc(NCc2ccccc2)nc1,–,30%,–,–,–,–
FCc1nnc(-c2cnc(NCc3ccccc3)nc2)o1,–,54%,–,–,–,–
Cc1nnc(-c2cnc(NCc3ccccc3)nc2)o1,–,< 15%,–,–,–,–
Cc1ccc(-c2nnc(C(F)F)o2)cn1,< 15%,39%,< 15%,< 15%,< 15%,–

# Continued, values first:
inhibition [1],inhibition [2],inhibition [3],inhibition [4],inhibition [5],IC50 [6],SMILES
< 15%,27%,< 15%,< 15%,< 15%,–,CN(C)c1ccc(C(=O)N(CC(=O)NCc2ccccc2)Cc2ccc(-c3nnc(C(F)F)o3)cc2)cc1
< 15%,76%,< 15%,< 15%,< 15%,–,CCCCN(Cc1ccc(-c2nnc(C(F)F)o2)cc1)C(=O)Nc1ccccc1
< 15%,< 15%,< 15%,< 15%,< 15%,–,FC(F)c1nnc(-c2ccccc2)o1
< 15%,–,< 15%,< 15%,< 15%,337 nM,COc1ccc(CNc2ncc(-c3nnc(C(F)F)o3)cn2)cc1
< 15%,75%,< 15%,< 15%,< 15%,–,CCCCN(Cc1ccc(-c2nnc(C(F)F)o2)cc1)C(=O)c1ccccc1
